Experimental data taken from ChEMBL document CHEMBL3414565, “Discovery of novel AHLs as potent antiproliferative agents” (Eur J Med Chem, 2015).

Tests used:
Assay type in all cases: functional, cell-based
SMMC-7721 = assay: Cytotoxicity against human SMMC7721 cells after 72 hrs by MTT assay; conditions: SMMC-7721, 72 h
Procedure, shortened: (§1)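 Cells were grown in RPMI1640 and seeded at 5 × 10^3 cells/well, then left 24 h at 37 °C. Medium was replaced with fresh medium holding a range of compound concentrations, from 10 mM DMSO stocks with final DMSO at most 0.1%. Exposure lasted 72 h. MTT (5 mg/mL) was added for 4 h at 37 °C, formazan was dissolved in DMSO and A570 was read. IC50 came from dose-response curves as mean ± SD of three independent experiments.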

[1] = Cytotoxicity against human EC9706 cells after 72 hrs by MTT assay; conditions: EC9706, 72 h; procedure, shortened: as §1
MCF7 = assay: Cytotoxicity against human MCF7 cells after 72 hrs by MTT assay; conditions: MCF7, 72 h; procedure, shortened: as §1
MGC-803 = assay: Cytotoxicity against human MGC803 cells after 72 hrs by MTT assay; conditions: MGC-803, 72 h; procedure, shortened: as §1

| Structure (SMILES) | IC50 (SMMC-7721) | IC50 [1] | IC50 (MCF7) | IC50 (MGC-803) |
| --- | --- | --- | --- | --- |
| O=C(CSC(=S)N[C@H]1CCOC1=O)Nc1ccc(C(=O)/C=C/c2ccc(Br)cc2)cc1 | 18 µM | 91.2 µM | 18.7 µM | 19.6 µM |
| Cc1ccc(NC(=O)CSC(=S)N[C@H]2CCOC2=O)cc1 | 32.7 µM | 93.9 µM | 33.5 µM | 44.3 µM |
| O=C(CSC(=S)N[C@H]1CCOC1=O)Nc1ccc(Br)cc1 | 28.3 µM | 67.4 µM | 66.5 µM | – |
| O=C(CSC(=S)N[C@H]1CCOC1=O)Nc1cccc(C(F)(F)F)c1 | > 128 µM | 79.7 µM | 3.13 µM | 17.9 µM |
| O=C(CSC(=S)N[C@H]1CCOC1=O)Nc1ccc(Cl)cc1Cl | > 128 µM | > 128 µM | 29.2 µM | 48.5 µM |
| O=C(CSC(=S)N[C@H]1CCOC1=O)Nc1ccc(C(=O)/C=C/c2ccc(F)cc2)cc1 | > 128 µM | 46.1 µM | 83.7 µM | 45.7 µM |
| O=C(CCl)Nc1ccc(C(=O)/C=C/c2ccc(F)cc2)cc1 | 15.1 µM | 8.6 µM | 5.47 µM | 4.68 µM |
| CCSC(=S)N[C@H]1CCOC1=O | > 128 µM | > 128 µM | > 128 µM | > 128 µM |
| O=C(CSC(=S)N[C@H]1CCOC1=O)Nc1ccc(C(=O)/C=C/c2ccccc2)cc1 | > 128 µM | 44.9 µM | 44.3 µM | 24.8 µM |
| Cc1cccc(NC(=O)CSC(=S)N[C@H]2CCOC2=O)c1C | 42.1 µM | > 128 µM | > 128 µM | – |
| CCOC(=O)c1ccc(NC(=O)CSC(=S)N[C@H]2CCOC2=O)cc1 | 64.9 µM | 112 µM | 60.2 µM | 21.7 µM |
| O=C(CSC(=S)N[C@H]1CCOC1=O)Nc1ccccc1F | > 128 µM | > 128 µM | 28.6 µM | – |
| O=c1[nH]cc(F)c(=O)[nH]1 [FLUOROURACIL] | 20.4 µM | 15.7 µM | 12.2 µM | 10.7 µM |
| O=C(CSC(=S)N[C@H]1CCOC1=O)Nc1cccc([N+](=O)[O-])c1 | > 128 µM | > 128 µM | 5.46 µM | 58.9 µM |
| COc1ccc(NC(=O)CSC(=S)N[C@H]2CCOC2=O)cc1 | > 128 µM | > 128 µM | > 128 µM | 62.1 µM |
| O=C(CCl)Nc1ccc(C(=O)/C=C/c2ccc(F)c(F)c2)cc1 | 5.96 µM | 4.63 µM | 2.29 µM | 3.19 µM |
| CCCCCCSC(=S)N[C@H]1CCOC1=O | > 128 µM | > 128 µM | > 128 µM | > 128 µM |
| CCCCCCCCCC(=O)CC(=O)N[C@H]1CCOC1=O | > 128 µM | > 128 µM | 37.3 µM | 102 µM |
| COc1cc(/C=C/C(=O)c2ccc(NC(=O)CCl)cc2)cc(OC)c1OC | 3 µM | 2.73 µM | 1.32 µM | 1.72 µM |
| O=C(CSC(=S)N[C@H]1CCOC1=O)Nc1ccc(Cl)cc1 | > 128 µM | > 128 µM | 50.3 µM | – |
| O=C(CCl)Nc1ccc(C(=O)/C=C/c2ccccc2Cl)cc1 | 11.1 µM | 6.98 µM | 5.26 µM | 2.75 µM |
| O=C(CCl)Nc1ccc(C(=O)/C=C/c2ccc([N+](=O)[O-])cc2)cc1 | 9.06 µM | 3.67 µM | 3.91 µM | 2.35 µM |
| CCCCSC(=S)N[C@H]1CCOC1=O | > 128 µM | > 128 µM | > 128 µM | > 128 µM |

| Structure (SMILES) | IC50 (SMMC-7721) | IC50 [1] | IC50 (MCF7) | IC50 (MGC-803) |
| --- | --- | --- | --- | --- |
| O=C(CSC(=S)N[C@H]1CCOC1=O)Nc1ccc(F)cc1 | > 128 µM | 67.1 µM | 5.83 µM | 37.6 µM |
| O=C(CSC(=S)N[C@H]1CCOC1=O)Nc1ccccc1 | > 128 µM | > 128 µM | > 128 µM | 39.7 µM |
| O=C(CSC(=S)N[C@H]1CCOC1=O)Nc1ccc(C(=O)/C=C/c2ccc(Cl)cc2)cc1 | > 128 µM | 38.9 µM | 20.2 µM | 6.9 µM |
| O=C(CSC(=S)N[C@H]1CCOC1=O)Nc1ccccc1Cl | 49.9 µM | > 128 µM | 90.8 µM | 31.9 µM |
| O=C(CCl)Nc1ccc(C(=O)/C=C/c2ccc(Br)cc2)cc1 | 13.3 µM | 10.1 µM | 4.64 µM | 6.05 µM |
| CCCCCCCCCCCCCCSC(=S)N[C@H]1CCOC1=O | 56.8 µM | 66.2 µM | 30.5 µM | – |
| O=C(CSC(=S)N[C@H]1CCOC1=O)Nc1ccc(O)cc1 | > 128 µM | > 128 µM | > 128 µM | 80 µM |
| O=C(CCl)Nc1ccc(C(=O)/C=C/c2ccccc2)cc1 | 12.6 µM | 6.37 µM | 2.48 µM | 6.94 µM |
| O=C(CCl)Nc1ccc(C(=O)/C=C/c2ccc(Cl)cc2)cc1 | 8.16 µM | 8.34 µM | 4.1 µM | 4.96 µM |
| O=C(CSC(=S)N[C@H]1CCOC1=O)Nc1cccc(Cl)c1 | > 128 µM | 107 µM | 46.6 µM | 21.8 µM |
| Cc1cccc(NC(=O)CSC(=S)N[C@H]2CCOC2=O)c1 | > 128 µM | > 128 µM | 63.2 µM | 36.6 µM |
| O=C(CSC(=S)N[C@H]1CCOC1=O)Nc1ccc(C(=O)/C=C/c2cccc(Cl)c2)cc1 | 39.1 µM | 32.5 µM | 11.6 µM | 15.6 µM |
| Cc1ccc(/C=C/C(=O)c2ccc(NC(=O)CCl)cc2)cc1 | 22.9 µM | 7.15 µM | 9.18 µM | 3.6 µM |
| CCCCCCCCSC(=S)N[C@H]1CCOC1=O | 65 µM | > 128 µM | > 128 µM | > 128 µM |
| O=C(CCl)Nc1ccc(C(=O)/C=C/c2cccc(Cl)c2)cc1 | 7.76 µM | 5.56 µM | 5.34 µM | 2.01 µM |
| COc1cccc(/C=C/C(=O)c2ccc(NC(=O)CCl)cc2)c1 | 10.3 µM | 5.97 µM | 3.02 µM | 2.91 µM |
| CCCCCCCCCCCCSC(=S)N[C@H]1CCOC1=O | 50.3 µM | 58.3 µM | 61.1 µM | – |
| CC(=O)c1ccc(NC(=O)CSC(=S)N[C@H]2CCOC2=O)cc1 | > 128 µM | > 128 µM | > 128 µM | 99.4 µM |
| O=C(CCl)Nc1ccc(C(=O)/C=C/C=C/c2ccccc2)cc1 | 36.7 µM | 10.7 µM | 4.59 µM | 5.97 µM |
| CSC(=S)N[C@H]1CCOC1=O | > 128 µM | > 128 µM | > 128 µM | > 128 µM |
| CCCCc1ccc(NC(=O)CSC(=S)N[C@H]2CCOC2=O)cc1 | 27.3 µM | 44.2 µM | 40.2 µM | 20.5 µM |
| O=C(CSC(=S)N[C@H]1CCOC1=O)Nc1ccc(C(=O)/C=C/c2ccc([N+](=O)[O-])cc2)cc1 | > 128 µM | > 128 µM | 2.67 µM | 29.4 µM |
